Laboratory results: ChEMBL document CHEMBL2401625, “Synthesis and evaluation of pharmacological properties of some new xanthone derivatives with piperazine moiety” (Bioorg Med Chem Lett, 2013)
Activity calls are given as the source filed them. The calls are words filed in the database; no cut-off is given here.

Key:
Mus musculus [1] = assay: Anticonvulsant activity in CF1 mouse assessed as protection against maximal electroshock-induced seizures at 30 mg/kg, ip after 4 hrs; format: functional, organism-based; design: dose 30 mg/kg
Summary of the method: (§1)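 Mice given compound i.p. at 30, 100 or 300 mg/kg and tested 0.5 or 4 h after dosing. Seizures were induced by maximal electroshock (MES) or subcutaneous metrazole (ScMet). Prevention of seizures counts as protection. Result is recorded as number of animals protected over number tested.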

Mus musculus [2] = assay: Anticonvulsant activity in CF1 mouse assessed as protection against maximal electroshock-induced seizures at 100 mg/kg, ip after 0.5 hrs; format: functional, organism-based; design: dose 100 mg/kg; summary of the method: as §1
[3] = biological target: 5-hydroxytryptamine receptor 6 (Homo sapiens, UniProt P50406); assay: Displacement of [3H]LSD from human 5HT6 receptor expressed in HEK293 cells after 1 hr; format: cell-based
[4] = biological target: T1, 5-hydroxytryptamine receptor 1A (Homo sapiens, UniProt P08908); assay: Displacement of [3H]8-OH-DPAT from human 5HT1A receptor expressed in HEK293 cells after 1 hr; format: cell-based
T1 sequence (P08908 whole entry): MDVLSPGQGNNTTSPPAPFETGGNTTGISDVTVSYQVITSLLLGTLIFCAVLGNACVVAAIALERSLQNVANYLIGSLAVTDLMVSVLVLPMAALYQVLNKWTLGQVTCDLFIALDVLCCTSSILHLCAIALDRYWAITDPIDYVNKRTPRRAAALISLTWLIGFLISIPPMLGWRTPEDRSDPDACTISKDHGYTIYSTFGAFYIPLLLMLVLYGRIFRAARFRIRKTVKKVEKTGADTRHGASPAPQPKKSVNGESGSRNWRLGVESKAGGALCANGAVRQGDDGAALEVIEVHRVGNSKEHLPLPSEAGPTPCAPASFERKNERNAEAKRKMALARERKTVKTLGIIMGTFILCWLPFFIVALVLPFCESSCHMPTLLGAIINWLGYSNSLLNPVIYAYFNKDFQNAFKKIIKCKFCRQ

Mus musculus [5] = assay: Neurotoxicity in CF1 mouse assessed as minimal motor impairment at 30 mg/kg, ip after 0.5 hrs by rotorod test; format: toxicity, organism-based; design: dose 30 mg/kg, route intraperitoneal; conditions: in vivo
Summary of the method: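 Rotarod neurotoxicity screen in mice dosed i.p. at 30, 100 or 300 mg/kg, read 0.5 or 4 h after dosing. The animal must stay on a rod rotating at 6 rpm without falling, measured 3 times within 1 min. A fall counts as minimal motor impairment. Result is recorded as impaired animals over animals used.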

Rattus norvegicus [6] = assay: Anticonvulsant activity in Sprague-Dawley rat assessed as protection against maximal electroshock-induced seizures at 30 mg/kg, po after 0.25 hrs; format: functional, organism-based; design: dose 30 mg/kg
Summary of the method: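 Rats dosed orally at 30 mg/kg and tested in MES at several time points after dosing. Protection means seizures were prevented. Result is recorded as number of animals protected over number tested.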

Rattus norvegicus [7] = assay: Neurotoxicity in Sprague-Dawley rat assessed as minimal motor impairment at 30 mg/kg, po after 4 hrs by rotorod test; conditions: in vivo
Mus musculus [8] = assay: Anticonvulsant activity in CF1 mouse assessed as protection against subcutaneous metrazole-induced seizures at 30 mg/kg, ip after 4 hrs; format: functional, organism-based; design: dose 30 mg/kg; summary of the method: as §1

Chain of 5-hydroxytryptamine receptor 6 (P50406 whole entry): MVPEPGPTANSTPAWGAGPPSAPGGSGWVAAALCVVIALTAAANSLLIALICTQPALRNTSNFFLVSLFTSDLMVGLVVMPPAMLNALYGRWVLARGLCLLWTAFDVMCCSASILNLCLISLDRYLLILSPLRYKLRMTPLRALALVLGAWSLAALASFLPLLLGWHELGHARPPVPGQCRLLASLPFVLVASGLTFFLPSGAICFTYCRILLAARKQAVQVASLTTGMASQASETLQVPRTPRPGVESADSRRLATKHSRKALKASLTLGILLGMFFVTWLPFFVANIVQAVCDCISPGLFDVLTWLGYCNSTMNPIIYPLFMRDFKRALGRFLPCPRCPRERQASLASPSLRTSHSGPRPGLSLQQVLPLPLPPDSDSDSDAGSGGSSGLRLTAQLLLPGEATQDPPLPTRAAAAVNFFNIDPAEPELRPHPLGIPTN

SMILES: Cl.Cl.Cl.O=c1c2ccc(Cl)cc2oc2c(CN3CCN(CCO)CC3)cccc12
- Activity (Mus musculus [1]): inactive
- Activity (Mus musculus [2]): Active
- Ki [3]: 14.4 µM
- Ki [4]: 4.5 µM
- Activity (Mus musculus [5]): Non-toxic
- Activity (Rattus norvegicus [6]): inactive
- Activity (Rattus norvegicus [7]): Non-toxic
- Activity (Mus musculus [8]): inactive
